SF1 activator = activators of human SF-1, primary screen, cell-based, CHO-K1, Gal4-SF-1 LBD, luciferase luminescence; Steroidogenic factor 1 (Homo sapiens), Q13285; CHO-K1 Gal4-SF-1 LBD luciferase reporter; % increase over DMSO SF-1-specific signal; activation, % at 10 µM; 1.9% of 65,000 active; AID 522, 2006;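 active means activation above the mean activation of all tested compounds plus 3 SD, cut at about 50% in these data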
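System: CHO-K1 cells with Gal4–hSF-1 LBD chimera plus Gal4-driven luciferase; quantity: 4,000 CHO-K1 cells per well; compound: one dose, 10 µM compound, 1% DMSO; times: 20 h compound treatment, 37 °C; measured by: SteadyLite luciferase luminescence; read-out: percent activation versus DMSO; benchmarks: DMSO and mock-transfected background; replicates: one test per compound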
ERa coact inh = ERα–SRC-1 coactivator interaction inhibitors, primary screen, biochemical, TR-FRET, ERα LBD, estradiol-bound; TR-FRET ER-alpha LBD / SRC-1 peptide; inhibition, % at 25.6 µM; 1.7% of 86,000 active; Estrogen receptor (Homo sapiens), P03372; AID 629, 2007; in the data active means inhibition above about 50%
Target sequence (P03372 whole entry, looked up, the tested form may be a part): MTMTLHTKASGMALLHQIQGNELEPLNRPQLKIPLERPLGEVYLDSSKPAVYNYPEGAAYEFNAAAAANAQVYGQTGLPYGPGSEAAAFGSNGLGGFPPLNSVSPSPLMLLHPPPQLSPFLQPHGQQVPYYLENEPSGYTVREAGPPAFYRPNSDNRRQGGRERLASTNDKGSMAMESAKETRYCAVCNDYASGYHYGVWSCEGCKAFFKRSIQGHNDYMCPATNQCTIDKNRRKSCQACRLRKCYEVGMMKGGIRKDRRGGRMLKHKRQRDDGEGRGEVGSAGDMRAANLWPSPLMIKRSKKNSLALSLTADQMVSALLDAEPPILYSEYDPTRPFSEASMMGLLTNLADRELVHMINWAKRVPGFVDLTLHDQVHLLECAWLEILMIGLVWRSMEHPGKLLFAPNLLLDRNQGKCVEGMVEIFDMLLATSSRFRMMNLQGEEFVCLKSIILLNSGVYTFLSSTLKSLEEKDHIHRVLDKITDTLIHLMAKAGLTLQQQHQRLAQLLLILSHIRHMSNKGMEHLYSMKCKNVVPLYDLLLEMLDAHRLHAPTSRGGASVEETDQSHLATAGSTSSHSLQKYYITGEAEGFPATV
BAP1 block = inhibitors of BAP1 deubiquitinase, primary screen, biochemical, Ub-AMC fluorescence, kinetic; Ubiquitin carboxyl-terminal hydrolase BAP1 (Homo sapiens), Q92560; recombinant BAP1, Ub-AMC hydrolysis fluorescence kinetic; stronger effect = lower value; calls only at 20 µM; 0.48% of 72,000 active;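 active means activity remaining at or below 50% of control, provided the compound also passes the data quality filters; inactive means the rest, including low values that fail the filters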
ERb SRC1 inh = inhibitors of ERβ-SRC1 coactivator interaction, primary screen, biochemical, TR-FRET, ERβ LBD, SRC-1 peptide. Estrogen receptor beta (Homo sapiens), Q92731. inhibition, % at 25.6 µM. 1.3% of 86,000 active. TR-FRET ER-beta LBD / SRC1-Cy5 peptide binding; receptor agonist-loaded with 1 µM estradiol. AID 633, 2007;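 active means compounds whose percent inhibition of the receptor-coactivator binding signal exceeds about 50% in the single-dose screen, limit read from the data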
RORA act = activators of orphan receptor RORA, primary screen, cell-based, luminescence | Nuclear receptor ROR-alpha (Homo sapiens), P35398 | CHO-K1 Gal4-RORA LBD luciferase reporter; percent increase over mock-subtracted basal signal | activation, % at 10 µM | 1.5% of 65,000 active | AID 560, 2006;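 active means activation above the mean of all tested compounds plus 3 SD, cut at about 49% in these data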
ERa SRC1 pot = enhancers of ERα–SRC-1 coactivator binding, primary screen, biochemical, TR-FRET, ERα LBD, low estradiol; Estrogen receptor (Homo sapiens), P03372; TR-FRET ERalpha-LBD/SRC-Cy5 coactivator binding, 2 h; 100 = basal binding, no effect; coactivator binding (% of control), % at 25.6 µM; 1.3% of 86,000 active; AID 639, 2007; in the data active means activity above about 200%;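 further: binding measured in presence of low estradiol as agonist stimulus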
Of the large screens only hits and unclear results are named; the others gave an inactive call; [ ] = remark or other dose. An excerpt weighted towards active compounds, which were near 5.1% of everything screened.

O=C1c2ccccc2C(=O)N1Cc1ccco1	none
O=C(NCCc1ccccc1)c1noc2c1CCCCC2	SF1 activator 60
O=c1oc2ccccc2n1CSc1nc2ccccc2s1	SF1 activator 52, RORA act 66
Cc1ccc(-n2c(=O)c(C#N)cc3c(=O)n4cccc(C)c4nc32)cc1	ERa coact inh 62.3, ERb SRC1 inh 51.9 (no result: SF1 activator, BAP1 block, RORA act)
Cc1nnc(SCc2nnc(-c3ccccc3Br)o2)n1-c1ccccc1	none
O=c1ccc(/C=C/c2ccccc2)nn1Cc1ccc(Cl)cc1Cl	ERa SRC1 pot active[fluorescence artefact?] (no result: SF1 activator, BAP1 block, RORA act)
Cc1ccc(CCNS(=O)(=O)c2cnc[nH]2)cc1	ERb SRC1 inh 70
Cc1nnc(SCC(=O)NC(=O)NCc2ccco2)n1Cc1ccccc1	ERa coact inh 52.5 (no result: SF1 activator, BAP1 block, RORA act)
COc1cccc(OCc2nnc(SCC(=O)NCc3ccco3)n2CCc2ccccc2)c1	ERa coact inh 57.1
Oc1ccccc1Nc1ncnc2c1oc1ccccc12	none
O=C(NCCc1ccccc1)c1nn2c(c1Cl)NC(c1cccs1)CC2C(F)(F)F (configuration not stated)	none (no result: SF1 activator, ERa coact inh, ERb SRC1 inh, RORA act, ERa SRC1 pot)
CC(C)COC(=O)c1ccc2c(c1)C(=O)N(c1ccc(Oc3ccccc3)cc1)C2=O	none (no result: SF1 activator, ERa coact inh, ERb SRC1 inh, RORA act, ERa SRC1 pot)
O=S(=O)(NCc1ccc(Cl)cc1)c1cnc[nH]1	none
CCC(C)N1CC(O)=C(c2nc3ccccc3[nH]2)C1=N (configuration not stated)	none
c1coc(-c2nc(-c3ccncc3)no2)c1	SF1 activator 50
CCOC(=O)Cc1csc(NC(=O)Cc2cccs2)n1	ERa coact inh 90[fluorescence artefact?], ERb SRC1 inh 75
CCOc1cccc2cc(C(N)=O)c(=Nc3sc4c(c3C(N)=O)CCCC4)oc12	none (no result: SF1 activator, ERa coact inh, ERb SRC1 inh, RORA act, ERa SRC1 pot)
COc1ccc(C2(CNC(=O)c3ccccc3[N+](=O)[O-])CCCC2)cc1OC	none (no result: SF1 activator, ERa coact inh, ERb SRC1 inh, RORA act, ERa SRC1 pot)
COc1cccc(OCc2nnc(SCC(=O)NCc3ccco3)n2C)c1	none (no result: SF1 activator, BAP1 block, RORA act)
COc1ccc(C(=O)C(OC(=O)c2cc([N+](=O)[O-])ccc2Cl)c2ccccc2)cc1 (configuration not stated)	none (no result: SF1 activator, ERa coact inh, ERb SRC1 inh, RORA act, ERa SRC1 pot)
N=C1C(c2nc3ccccc3[nH]2)=C(O)CN1c1ccccc1	SF1 activator 50
CCOC(=O)c1cc(NC(=O)c2cnccn2)cc(C(=O)OCC)c1	none (not shown: BAP1 block)
O=C1c2ccccc2C(=O)N1Cc1nc2ccccc2c(=O)n1Cc1ccco1	ERa coact inh 59[fluorescence artefact?], ERb SRC1 inh 58[fluorescence artefact?], ERa SRC1 pot 249
Cc1ccc(Nc2ncnc3nc[nH]c23)cc1Cl	RORA act 67
Brc1cc(Br)c2nc(-c3cccs3)ccc2c1	ERa SRC1 pot 241[fluorescence artefact?] (no result: SF1 activator, BAP1 block, RORA act)
COc1ccc(-c2noc(-c3ccc(Br)o3)n2)cc1OC	ERa SRC1 pot 387[fluorescence artefact?]
Cc1ccc(OCc2nc(-c3ccccc3)no2)c(C)c1	SF1 activator 58.8
Cc1c(-n2c(CN3C(=O)c4ccccc4C3=O)nc3ccccc3c2=O)c(=O)n(-c2ccccc2)n1C	none
CC(C)(C)C1CCc2onc(C(=O)NC3CCCC3)c2C1 (configuration not stated)	none
CCC(=O)Nc1ccc2c(c1)OCCO2	none (no result: SF1 activator, BAP1 block, RORA act)
O=[N+]([O-])c1cc(S(=O)(=O)Nc2cc3c4c(oc3c3ccccc23)CCCC4)ccc1Cl	none (no result: SF1 activator, ERa coact inh, ERb SRC1 inh, RORA act, ERa SRC1 pot)
Cc1nc(/N=C\N(C)C)sc1C(=O)Nc1ccccc1	RORA act 52
CN(C)c1ccc(-c2nn3c(-c4ccccc4Cl)nnc3s2)cc1	ERa coact inh 72.3[fluorescence artefact?] (not shown: BAP1 block)
Cc1nn(C)c(C)c1CN(C)C(=O)c1cnn2c1NC(c1ccccc1)CC2C(F)(F)F (configuration not stated)	ERb SRC1 inh 56

Compound activity as filed in PubChem BioAssay.
